Compound activity: PubChem BioAssay, several laboratories
TRPC6 inhibitor: mouse TRPC6 channel inhibitors, primary screen, cell-based, HEK293, membrane potential dye; 1.1% of 310,000 active; ACh-evoked depolarization; stronger effect = lower value; B-score at 10 µM;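 active means B-score under library mean minus 3 SD, initial fluorescence not abnormally high, positive integrated signal ratio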;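 further: B-score derived from integrated fluorescence ratio over the kinetic read; more negative B-score means stronger inhibition of depolarization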
TRPC4 PAM: positive allosteric modulators of TRPC4, primary screen, cell-based, mouse TRPC4beta, HEK293 mu-opioid, Fluo-4 calcium; DAMGO EC20, Fluo-4 Ca2+ flux; stronger effect = higher value; AID 2227, 2009; Short transient receptor potential channel 4 (Mus musculus), Q9QUQ5; B-score at 10 µM; 0.42% of 310,000 active;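 active means B-score of calcium response area above 5 SD of library B-scores, with initial fluorescence ratio within 5 SD of library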
Target sequence (Q9QUQ5 whole entry, looked up): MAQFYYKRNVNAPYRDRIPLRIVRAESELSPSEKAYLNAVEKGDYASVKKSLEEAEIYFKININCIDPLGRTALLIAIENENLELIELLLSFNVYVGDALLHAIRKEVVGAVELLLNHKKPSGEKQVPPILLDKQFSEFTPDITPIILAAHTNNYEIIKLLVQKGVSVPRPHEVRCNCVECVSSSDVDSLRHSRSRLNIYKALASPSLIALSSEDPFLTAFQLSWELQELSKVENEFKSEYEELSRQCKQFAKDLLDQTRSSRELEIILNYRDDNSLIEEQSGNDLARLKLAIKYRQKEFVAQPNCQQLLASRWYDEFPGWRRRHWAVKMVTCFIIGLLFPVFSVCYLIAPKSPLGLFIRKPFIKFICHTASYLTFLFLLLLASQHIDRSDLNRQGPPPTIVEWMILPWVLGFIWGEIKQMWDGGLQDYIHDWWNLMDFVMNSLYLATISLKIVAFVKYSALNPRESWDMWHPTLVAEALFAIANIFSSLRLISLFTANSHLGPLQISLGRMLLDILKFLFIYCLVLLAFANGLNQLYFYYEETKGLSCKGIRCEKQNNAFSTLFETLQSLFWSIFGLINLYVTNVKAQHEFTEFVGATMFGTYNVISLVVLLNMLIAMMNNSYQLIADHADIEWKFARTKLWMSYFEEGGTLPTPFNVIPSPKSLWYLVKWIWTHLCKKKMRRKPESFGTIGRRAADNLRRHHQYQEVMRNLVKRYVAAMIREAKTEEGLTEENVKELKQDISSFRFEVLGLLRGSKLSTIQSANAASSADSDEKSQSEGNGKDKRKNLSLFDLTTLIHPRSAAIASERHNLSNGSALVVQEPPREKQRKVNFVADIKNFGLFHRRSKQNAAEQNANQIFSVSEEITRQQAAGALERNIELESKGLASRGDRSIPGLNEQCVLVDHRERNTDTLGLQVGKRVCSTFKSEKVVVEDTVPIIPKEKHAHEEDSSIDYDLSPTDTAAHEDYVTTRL
Platelet DG rel: inhibitors of platelet dense granule secretion, primary screen, cell-based, MLPCN, human platelets | inhibition, %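 (compounds screened at 7.5 µM in platelet-rich plasma)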 | human platelet-rich plasma, SFLLRN dense granule ATP release, luminescence | 0.22% of 300,000 active | AID 1663, 2009;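 active means mean replicate score, as percent of positive control, at or above 50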
TRPC4 inh: inhibitors of mouse TRPC4 channel, primary screen, Fluo4 calcium, HEK293 TRPC4beta/mu-opioid cells; AID 2247, 2010; Short transient receptor potential channel 4 (Mus musculus), Q9QUQ5; B-score at 10 µM; 0.39% of 300,000 active; DAMGO-evoked Fluo4 calcium flux; stronger effect = lower value;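 active means B-score over 3 SD under the library average, no early fluorescence shift, positive overall ratio signal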
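System: stable TRPC4beta/mu-opioid receptor HEK293 cells; Dosing: single-point compound dosing; Measured by: Fluo4 Ca2+ flux fluorescence; Read-out basis: per-well B score of integrated baseline-normalized Fluo4 ratio.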
TRPC4 agonist: activators of mouse TRPC4 channel, primary screen, Fluo4 calcium, HEK293 TRPC4beta/mu-opioid cells; 0.49% of 310,000 active; Fluo4 calcium fluorescence; stronger effect = higher value; Short transient receptor potential channel 4 (Mus musculus), Q9QUQ5; B-score at 10 µM;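 active means B-score above 5 SD of library B-scores, and initial fluorescence ratio not above library mean plus 5 SD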;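 further: positive B-score marks a calcium rise read as TRPC4 activation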
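Incubation: 45 min room-temperature Fluo4 loading, 110 s read / System: HEK293 cells stably co-expressing mouse TRPC4beta and mu-opioid receptor / Signal: Fluo4 fluorescence, kinetic / Control set: buffer (low) and maximal DAMGO (high) / Measure: integrated baseline-normalised fluorescence ratio, converted to per-well B score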
TRPC6 act: mouse TRPC6 channel activators, primary screen, cell-based, HEK293, membrane potential dye; B-score at 10 µM; 0.13% of 310,000 active; AID 2550, 2010; Short transient receptor potential channel 6 (Mus musculus), Q61143; HEK293-TRPC6 membrane potential dye fluorescence; stronger effect = higher value;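 active means B-score of the integrated fluorescence ratio above library mean plus 3 SD, and starting fluorescence ratio within library mean plus 5 SD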;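 further: higher score means more depolarization so channel activation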
TRPC4 spec 2: second selectivity test of TRPC6 inhibitors: effect on mouse TRPC4. shares compounds with TRPC6 inhibitor. AID 2776. HEK293 TRPC4/MOR, membrane potential dye fluorescence; channel activated by saturating DAMGO dose. inhibition, % at 10 µM. 42% of 920 active;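 active means compounds whose fluorescence signal differed from control wells by over 3 SD, either direction, in both duplicate plates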
TRPC4 spec: mouse TRPC4 modulation by TRPC6 hits, confirmation, selectivity assay for TRPC6 inhibitor project, cell-based, HEK293 TRPC4/mu-opioid, membrane potential dye | shares compounds with TRPC6 inhibitor | membrane potential fluorescence | activity change, negative = inhibition, % at 10 µM | 61% of 920 active | AID 2777, 2010;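 active means rise or fall in signal beyond 3 SD of buffer-only wells in both replicate plates, either sign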;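 further: integrated kinetic ratio of fluorescence range over baseline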
HEK293 MPD ctr 2-1: nonspecific membrane potential effects, parental HEK293, confirmation, counter-screen for TRPC6 inhibitor project, cell-based, second counter screen; signal change vs control, % at 10 µM; 31% of 920 active; shares compounds with TRPC6 inhibitor; parental HEK293 membrane potential dye fluorescence; maximal acetylcholine challenge after compound addition;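 active means membrane potential signal moving either way by over 3 SD of the maximum-effect control, in both duplicate plates, meaning non-specific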
HEK293 MPD ctr-1: membrane potential modulation in parental HEK293, confirmation, counter-screen for TRPC6 inhibitor project, cell-based. 60% of 920 active. shares compounds with TRPC6 inhibitor. membrane potential signal change, % at 10 µM. parental HEK293 membrane potential dye fluorescence;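 active means membrane potential signal shifting up or down by more than 3 SD of buffer-only wells, on both duplicate plates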
HEK293 MPD ctr-2: parental HEK293 membrane potential modulation, confirmation, counter-screen for TRPC6 modulator project, cell-based; shares compounds with TRPC6 inhibitor; membrane potential dye fluorescence; membrane potential signal change, % at 10 µM; 51% of 2,400 active; AID 488924, 2010;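 active means membrane potential signal moves up or down beyond 5 SD from buffer-only wells, on both duplicate plates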
HEK293 MPD ctr 2-2: second counter-screen for TRPC6 modulators: effect in parental HEK293 cells; shares compounds with TRPC6 inhibitor; membrane potential dye fluorescence; after compound, maximal acetylcholine stimulation; inhibition, % at 10 µM; 14% of 2,400 active; AID 488926;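 active means membrane potential signal drops by more than 5 SD from the mean control signal, in both duplicate plates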
TRPC4/MOR mod: TRPC4 modulation by TRPC6 hit compounds, confirmation, selectivity assay for TRPC6 modulator project, cell-based, HEK293 TRPC4/mu-opioid, membrane potential dye, mouse; shares compounds with TRPC6 inhibitor; membrane potential fluorescence; percent change from control (negative = decrease, positive = increase), % at 10 µM; 69% of 2,400 active; AID 488927, 2010;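 active means membrane potential signal moved up or down beyond 5 SD of buffer control wells, in both duplicate plates, actives on both sides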
TRPC4/MOR inh 2: second check of whether TRPC6 modulators also affect mouse TRPC4; 55% of 2,400 active; shares compounds with TRPC6 inhibitor; HEK293 TRPC4/mu-opioid, membrane potential dye fluorescence; stimulated with maximal-effect DAMGO; inhibition, % at 10 µM; AID 488928;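 active means drop in membrane potential signal beyond 5 SD of the control wells in both duplicate plates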;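 further: TRPC4 counter screen for TRPC6 hits run under conditions tuned for TRPC6 not TRPC4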
TRPC6 inh conf: mouse TRPC6 channel inhibitors, confirmation, HEK293 cells, membrane potential dye, duplicate | shares compounds with TRPC6 inhibitor | ACh-evoked depolarization | inhibition, % at 10 µM | 43% of 3,300 active;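 active means fluorescence ratio falls more than 5 SD below the full-stimulation control mean, in both duplicate runs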;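 further: integrated fluorescence ratio of peak minus minimum over baseline after agonist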
TRPC6 act conf: mouse TRPC6 channel activators, confirmation, HEK293 cells, membrane potential dye, duplicate | shares compounds with TRPC6 inhibitor | HEK293-TRPC6 membrane potential dye fluorescence, FDSS | activation, % at 10 µM | 11% of 2,800 active | AID 488961, 2010;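 active means ratio signal rise beyond 5 SD above unstimulated control wells' mean, seen in both duplicate runs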
Large screens that a line does not name were inactive (follow-up assays come after a bar, where shown). This is a sample that favours compounds with a hit; in the whole collection about 2.5% have one here.

CCOC(=O)c1cnc2ccc(OCC)cc2c1NCCN1CCOCC1	TRPC6 inhibitor -5.2 | HEK293 MPD ctr-2 inactive | HEK293 MPD ctr 2-2 inactive | TRPC4/MOR mod inactive | TRPC4/MOR inh 2 41% | TRPC6 inh conf inactive | TRPC6 act conf inactive
Oc1cccc(C2c3[nH]c4ccccc4c3CCN2Cc2ccoc2)c1 (stereo unspecified)	none
CCOC(=O)N1CCC(N2C(=O)c3ccccc3C2Nc2cc(Cl)c(OC)cc2OC)CC1 (stereo unspecified)	none
COc1ccc(OC)c(/C=N/NC(=O)Cn2ccnc2C)c1	TRPC6 inhibitor -10, TRPC6 act 14 | HEK293 MPD ctr-2 inactive | HEK293 MPD ctr 2-2 inactive | TRPC4/MOR mod inactive | TRPC4/MOR inh 2 inactive | TRPC6 inh conf 80% | TRPC6 act conf 186%
Nc1c2c(nc3ccccc13)CSCC2	TRPC6 inhibitor -7.2 | TRPC4 spec 2 13% | TRPC4 spec -30% | HEK293 MPD ctr 2-1 inactive | HEK293 MPD ctr-1 -482% | TRPC6 inh conf 55% | TRPC6 act conf inactive
Cn1c(=O)n(Cc2ccc(F)cc2)c(=O)c2c1nc1n2CCCN1Cc1ccccc1	TRPC6 inhibitor -5.1 | HEK293 MPD ctr-2 inactive | HEK293 MPD ctr 2-2 inactive | TRPC4/MOR mod inactive | TRPC4/MOR inh 2 inactive | TRPC6 inh conf inactive | TRPC6 act conf inactive
O=[N+]([O-])c1cc(/C=N/n2cnnc2)ccc1N1CCCC1	TRPC6 inhibitor -5.2 | HEK293 MPD ctr-2 -76% | HEK293 MPD ctr 2-2 inactive | TRPC4/MOR mod -15% | TRPC4/MOR inh 2 inactive | TRPC6 inh conf inactive | TRPC6 act conf inactive
CC1=C(C(=O)OCC(C)C)C(c2cccc(F)c2)N2C(=O)C(C)SC2=N1 (stereo unspecified)	none
Clc1ccc(-c2cn(-c3ccccc3)c3[n+]2CCS3)cc1	TRPC6 inhibitor -7.4 | HEK293 MPD ctr-2 -96% | HEK293 MPD ctr 2-2 58% | TRPC4/MOR mod -16% | TRPC4/MOR inh 2 inactive | TRPC6 inh conf 48% | TRPC6 act conf inactive
Cc1cc(C(C)(C)C)cc(C)c1C[n+]1ccc2ccccc2c1	none
CCOC(=O)c1c(NC(=O)COC(=O)CCOc2ccc(C)cc2)sc(C(=O)N(C)C)c1C	TRPC6 act 14 | HEK293 MPD ctr-2 480% | HEK293 MPD ctr 2-2 inactive | TRPC4/MOR mod 44% | TRPC4/MOR inh 2 66% | TRPC6 inh conf inactive | TRPC6 act conf inactive
CN1CCN(CC(O)COc2ccc(Cl)cc2)CC1 (stereo unspecified)	none
COC1CCCN(Cc2cn(C)nc2-c2ccc(Oc3ccccc3)cc2)C1 (stereo unspecified)	none
COc1cccc2cc(C(=O)NCCc3ccccc3)oc12	TRPC6 inhibitor -6.2 | HEK293 MPD ctr-2 90% | HEK293 MPD ctr 2-2 inactive | TRPC4/MOR mod 16% | TRPC4/MOR inh 2 inactive | TRPC6 inh conf inactive
Cc1[nH]n(-c2ccccc2)c(=O)c1N=Nc1c(O)cc(S(=O)(=O)N(C)C)c2ccccc12	TRPC6 inhibitor -8.9 | HEK293 MPD ctr-2 -135% | HEK293 MPD ctr 2-2 80% | TRPC4/MOR mod -34% | TRPC4/MOR inh 2 86% | TRPC6 inh conf 81% | TRPC6 act conf inactive
COc1ccc(S(=O)(=O)NCC(c2cccnc2)N2CCN(C)CC2)cc1OC (stereo unspecified)	none
C=CCSc1nnc(CC(OC)OC)n1-c1ccccc1	none
CN(C)CCCN(C(=O)c1cc(Cl)sc1Cl)c1nc2cc3c(cc2s1)OCO3	TRPC6 inhibitor -5.1 | HEK293 MPD ctr-2 inactive | HEK293 MPD ctr 2-2 55% | TRPC4/MOR mod inactive | TRPC4/MOR inh 2 91% | TRPC6 inh conf 61% | TRPC6 act conf inactive
COC(=O)CS(=O)(=O)c1ccc(C)cc1	none
COc1ccc(C(CCNCc2ccc(N(C)C)cc2)C(C)C)cc1 (stereo unspecified)	TRPC6 inhibitor -5.17 | HEK293 MPD ctr-2 237.0% | HEK293 MPD ctr 2-2 inactive | TRPC4/MOR mod 44.5% | TRPC4/MOR inh 2 56.0% | TRPC6 inh conf 46.5%
CCOC(=O)c1c(NC(=O)COC(=O)c2ccc(O)cc2)sc(C(=O)N(C)C)c1C	none
